The record followed here is ChEMBL document CHEMBL1158043, “Allergy-preventive phenolic glycosides from Populus sieboldii” (J Nat Prod, 2006).

Active and inactive are the calls of the source. The rule behind the calls is not given here.

For assay [1], the system named is Mus musculus. Kind of assay: Allergy preventing effect in hen egg […]-sensitized ddY mouse assessed as inhibition of blood flow decrease in tail artery at 20 mg/kg, po after 6 days relative to control. It is filed as functional, organism-based. The arrangement: dose 20 mg/kg. Put shortly:
(§1)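 Male ddY mice, 5 weeks old, sensitized s.c. with 50 µg HEL in complete Freund's adjuvant on day 0. Compound given orally at 20 mg/kg on days 0, 3, 6 and 9, 1 h before measurement. After 10 min prewarming at 37 °C, tail subcutaneous blood flow was read by non-contact laser Doppler for 10 min daily over 9 days without anesthesia. Values are % of each mouse's normal flow, mean ± SE, n = 5, compared with HEL-sensitized controls.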

The subject of assay [2] is Mus musculus. Kind of assay: Allergy preventing effect in hen egg […]-sensitized ddY mouse assessed as inhibition of blood flow decrease in tail artery at 20 mg/kg, po after 7 days relative to control. Type of assay: functional, organism-based. The arrangement: dose 20 mg/kg. A digest of the protocol: as §1
The subject of another assay is Platelet. The assay is described as follows: Inhibition of platelet aggregation in hen egg […]-sensitized ddY mouse blood after 9 days. Type of assay: functional, tissue-based. Put shortly:
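Mice were HEL-sensitized and dosed orally at 20 mg/kg as in the blood-flow assay. On day 9, whole blood was drawn under diethyl ether anesthesia, anticoagulated with 3.8% sodium citrate and held 30 min at room temperature. Aggregation was induced with 8 µM ADP and measured by screen filtration pressure on a whole-blood aggregometer. Read-out is cohesion rate, mean ± SE, n = 5.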

For assay [3], the system named is Mus musculus. The assay is described as follows: Allergy preventing effect in hen egg […]-sensitized ddY mouse assessed as inhibition blood flow decrease in tail artery at 20 mg/kg, po relative to control. Type of assay: functional, organism-based. The arrangement: dose 20 mg/kg. A digest of the protocol:
as §1

The subject of assay [4] is Mus musculus. The assay is described as follows: Allergy preventing effect in hen egg […]-sensitized ddY mouse assessed as inhibition of blood flow decrease in tail artery at 20 mg/kg, po after 5 days relative to control. Type of assay: functional, organism-based. The arrangement: dose 20 mg/kg. Put shortly:
as §1

Take `COc1cc(O)c(C(=O)/C=C/c2ccc(O)cc2)c(O[C@@H]2O[C@H](CO)[C@@H](O)[C@H](O)[C@H]2O)c1`: the outcome in the assay with Mus musculus [1], in the assay on Mus musculus [2] and with Platelet was Active.

Consider `O=C(OCc1ccc(O)c(O[C@@H]2O[C@H](CO)[C@@H](O)[C@H](O)[C@H]2O)c1)c1ccccc1`, for which the outcome in the assay with Mus musculus [3] and in the assay with Platelet was Active.

Consider `COc1cc(O[C@@H]2O[C@H](CO)[C@@H](O)[C@H](O)[C@H]2O)c2c(c1)O[C@H](c1ccc(O)cc1)CC2=O`, for which the outcome with Mus musculus [1] and in the assay with Mus musculus [2] was Active. In the assay with Platelet, the outcome was inactive.

Regarding `OCc1ccccc1O[C@@H]1O[C@H](CO)[C@@H](O)[C@H](O)[C@H]1O`, in the assay with Mus musculus [4], the outcome was Active.

For the compound `CC(=O)OC[C@H]1O[C@@H](Oc2cc(COC(=O)c3ccccc3)ccc2O)[C@H](O)[C@@H](O)[C@@H]1O`, the result with Mus musculus [3] and in the assay on Platelet was Active.
